# Source: ChEMBL document CHEMBL1153440, “Hexosamine template. A platform for modulating gene expression and for sugar-based drug discovery” (2009)
# Active and inactive are the calls of the source. No cut-off for these calls is given here.
# Key:
# [1] = tested on: MDA-MB-231; experiment: Increase in sialic acid production in human MDA-MB-231 cells by periodate-resorcinal assay; format: functional, cell-based
# [2] = tested on: MDA-MB-231; experiment: Suppression of MUC1 mRNA expression in human MDA-MB-231 cells by qRT-PCR; format: functional, cell-based
# [3] = tested on: MDA-MB-231; experiment: Growth inhibition of human MDA-MB-231 cells; format: functional, cell-based
# [4] = tested on: HCT-116; experiment: Increase in EGR1 protein expression in human HCT116 cells after 3 days by Western blotting; format: functional, cell-based
# In short: (§1)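 Treated cells (3 days unless stated; HCT-116 also 24 h) washed in ice-cold PBS, lysed in RIPA with protease inhibitors; equal protein (5–20 μg, BCA) run on 4–15% Tris-HCl gel, transferred to nitrocellulose, blocked in 5% milk/TBST, primary antibody 2 h RT or overnight 4 °C, HRP secondary 1 h; chemiluminescence, densitometry. β-actin antibody also used. Two independent experiments.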
# [5] = tested on: MDA-MB-231; experiment: Increase in VEGFA mRNA expression in human MDA-MB-231 cells at 60 uM after 3 days by qRT-PCR; format: functional, cell-based
# [6] = tested on: MDA-MB-231; experiment: Increase in ID1 mRNA expression in human MDA-MB-231 cells at 75 uM after 3 days by qRT-PCR; format: functional, cell-based
# [7] = tested on: MDA-MB-231; experiment: Increase in NQO1 mRNA expression in human MDA-MB-231 cells at 60 uM after 3 days by qRT-PCR; format: functional, cell-based
# [8] = tested on: MDA-MB-231; experiment: Increase in TGF-beta1 mRNA expression in human MDA-MB-231 cells at 60 uM after 3 days by qRT-PCR; format: functional, cell-based
# [9] = tested on: MDA-MB-231; experiment: Increase in VEGFA mRNA expression in human MDA-MB-231 cells at 45 uM after 3 days by qRT-PCR; format: functional, cell-based
# [10] = tested on: HCT-116; experiment: Decrease in EGR1 protein expression in human HCT116 cells after 24 hrs by Western blotting; format: functional, cell-based; in short: as §1
# [11] = tested on: HCT-116; experiment: Decrease in TP53 protein expression in human HCT116 cells assessed as protein levels at 20 uM after 3 days by Western blotting; format: functional; design: scale not given: the % may be the effect or the level left; in short: as §1
# [12] = tested on: MDA-MB-231; experiment: Increase in EGR1 mRNA expression in human MDA-MB-231 cells at 45 uM after 3 days by qRT-PCR relative to control; format: functional
# [13] = tested on: MDA-MB-231; experiment: Growth inhibition of human MDA-MB-231 cells after 3 days; format: functional, cell-based
# In short: (§2)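 Cells seeded in 6-well plates (MDA-MB-231 2.0–2.7×10^5, HCT-116 1.0×10^5 cells/well) with analog in ethanol (vehicle <0.5% v/v), grown 3 days at 37 °C, 5% CO2; cell numbers by Coulter particle counter, two 100 μl counts per sample.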
# [14] = tested on: MDA-MB-231; experiment: Suppression of TP53 mRNA expression in human MDA-MB-231 cells at 75 uM after 3 days by qRT-PCR; format: functional, cell-based
# [15] = tested on: MDA-MB-231; experiment: Increase in EGR1 mRNA expression in human MDA-MB-231 cells at 75 uM after 3 days by qRT-PCR relative to control; format: functional
# [16] = tested on: MDA-MB-231; experiment: Increase in TGF-beta1 mRNA expression in human MDA-MB-231 cells at 75 uM after 3 days by qRT-PCR; format: functional, cell-based
# [17] = tested on: MDA-MB-231; experiment: Decrease in EGR1 protein expression in human MDA-MB-231 cells at >45 uM after 3 days by Western blotting relative to control; format: functional; in short: as §1
# [18] = tested on: HCT-116; experiment: Suppression of TP53 protein expression in human HCT116 cells at 20 uM after 3 days by Western blotting; format: functional, cell-based; in short: as §1
# [19] = tested on: HCT-116; experiment: Decrease in EGR1 mRNA expression in human HCT116 cells after 3 days by qRT-PCR; format: functional, cell-based
# [20] = tested on: MDA-MB-231; experiment: Increase in TGF-beta1 mRNA expression in human MDA-MB-231 cells at 45 uM after 3 days by qRT-PCR; format: functional, cell-based
# [21] = tested on: MDA-MB-231; experiment: Suppression of TP53 mRNA expression in human MDA-MB-231 cells at 60 uM after 3 days by qRT-PCR; format: functional, cell-based
# [22] = tested on: HCT-116; experiment: Decrease in TP53 mRNA level in human HCT116 cells at >=15 uM after 3 days by qRT-PCR
# [23] = tested on: MDA-MB-231; experiment: Increase in VEGFA mRNA expression in human MDA-MB-231 cells at 75 uM after 3 days by qRT-PCR; format: functional, cell-based
# [24] = tested on: MDA-MB-231; experiment: Increase in NQO1 mRNA expression in human MDA-MB-231 cells at 45 uM after 3 days by qRT-PCR; format: functional, cell-based
# [25] = tested on: MDA-MB-231; experiment: Decrease in TP53 protein level in human MDA-MB-231 cells at 15 uM after 3 days by Western blotting; format: functional, cell-based; in short: as §1
# [26] = tested on: HCT-116; experiment: Decrease in TP53 protein expression in human HCT116 cells assessed as protein levels at 25 uM after 3 days by Western blotting; format: functional; design: scale not given: the % may be the effect or the level left; in short: as §1
# [27] = tested on: MDA-MB-231; experiment: Increase in NQO1 mRNA expression in human MDA-MB-231 cells at 75 uM after 3 days by qRT-PCR; format: functional, cell-based
# [28] = tested on: MDA-MB-231; experiment: Increase in ID1 mRNA expression in human MDA-MB-231 cells at 45 uM after 3 days by qRT-PCR; format: functional, cell-based
# [29] = tested on: HCT-116; experiment: Increase in EGR1 mRNA expression in human HCT116 cells after 24 hrs by qRT-PCR; format: functional, cell-based
# [30] = tested on: HCT-116; experiment: Growth inhibition of human HCT116 cells after 3 days; format: functional, cell-based; in short: as §2
# [31] = tested on: HCT-116; experiment: Suppression of TP53 protein expression in human HCT116 cells at 25 uM after 3 days by Western blotting; format: functional, cell-based; in short: as §1
# [32] = tested on: HCT-116; experiment: Increase in HPSE protein level in human HCT116 cells at 25 uM after 3 days by Western blotting; format: functional; in short: as §1
# [33] = tested on: HCT-116; experiment: Increase in HPSE protein level in human HCT116 cells at 20 uM after 3 days by Western blotting; format: functional; in short: as §1
# [34] = tested on: MDA-MB-231; experiment: Increase in EGR1 mRNA expression in human MDA-MB-231 cells at 60 uM after 3 days by qRT-PCR relative to control; format: functional
# [35] = tested on: MDA-MB-231; experiment: Increase in ID1 mRNA expression in human MDA-MB-231 cells at 60 uM after 3 days by qRT-PCR; format: functional, cell-based
# [36] = tested on: MDA-MB-231; experiment: Increase in ID1 mRNA expression in human MDA-MB-231 cells after 3 days by qRT-PCR; format: functional, cell-based
# [37] = tested on: MDA-MB-231; experiment: Increase in NQO1 mRNA expression in human MDA-MB-231 cells after 3 days by qRT-PCR; format: functional, cell-based
# [38] = tested on: MDA-MB-231; experiment: Increase in TGF-beta1 mRNA expression in human MDA-MB-231 cells after 3 days by qRT-PCR; format: functional, cell-based
# [39] = tested on: MDA-MB-231; experiment: Increase in VEGFA mRNA expression in human MDA-MB-231 cells after 3 days by qRT-PCR; format: functional, cell-based
smiles,measurement,setting,value
CC(=O)N[C@@H]1C(OC(C)=O)O[C@H](COC(C)=O)[C@@H](OC(C)=O)[C@@H]1OC(C)=O (some centres undefined),Activity,[1],Active
same,Activity,[2],Active
CCCC(=O)OC[C@H]1OC(OC(C)=O)[C@@H](NC(C)=O)[C@@H](OC(C)=O)[C@@H]1OC(C)=O (some centres undefined),Activity,[3],Active
same,Activity,[1],Active
same,Activity,[2],Active
CCCC(=O)OC[C@H]1OC(O)[C@@H](NC(C)=O)[C@@H](OC(=O)CCC)[C@@H]1OC(=O)CCC (some centres undefined),Activity,[4],Active
same,Activity,[5],Active
same,Activity,[6],inactive
same,Activity,[7],Active
same,Activity,[8],Active
same,Activity,[9],Active
same,Activity,[10],Active
same,Activity,[11],<=5%
same,fold change (FC),[12],2
same,Activity,[13],Active
same,Activity,[14],Active
same,fold change (FC),[15],25
same,Activity,[16],inactive
same,fold change (FC),[17],2
same,Activity,[18],Active
same,Activity,[19],Active
same,Activity,[20],Active
same,Activity,[21],Active
same,Activity,[22],Active
same,Activity,[23],inactive
same,Activity,[24],Active
same,Activity,[25],Active
same,Activity,[26],<=5%
same,Activity,[27],inactive
same,Activity,[28],Active
same,Activity,[29],Active
same,Activity,[30],Active
same,Activity,[31],Active
same,fold change (FC),[32],>=50
same,fold change (FC),[33],>=50
same,fold change (FC),[34],25
same,Activity,[35],Active
CCCC(=O)OC1O[C@H](CO)[C@@H](OC(=O)CCC)[C@H](OC(=O)CCC)[C@@H]1NC(C)=O (some centres undefined),Activity,[36],inactive
same,Activity,[37],inactive
same,Activity,[38],inactive
same,Activity,[39],inactive
CCCC(=O)OC[C@H]1OC(OC(=O)CCC)[C@@H](NC(C)=O)[C@@H](OC(=O)CCC)[C@@H]1OC(=O)CCC (some centres undefined),Activity,[1],Active
CCCC(=O)OC1O[C@H](COC(C)=O)[C@@H](OC(C)=O)[C@H](OC(C)=O)[C@@H]1NC(C)=O (some centres undefined),Activity,[3],Active
same,Activity,[1],Active
